Sampled rows, rich in hits. Any-hit rate of the full collection: about 2.2%.
eIF4H inh: inhibitors of RNA binding by human eIF4H; Q15056; eIF4H fluorescence polarization binding assay; AID 2012; inhibition, % at 35 µM; 290,000 compounds, 0.94% hits;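 further: calls also rest on retests at 20 µM and on dose response follow-up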
MLLE-PAM2 inh: inhibitors of microRNA-mediated deadenylation, human PABP1 MLLE binding; P11940; GST-MLLE / FITC-PAM2 fluorescence polarization; inhibition, % at 20 µM; 360,000 compounds, 0.36% hits; in the data active means inhibition above about 35%, passing the limit was not always enough
VIM-2 inh: blocks Pseudomonas aeruginosa VIM-2 metallo-beta-lactamase; purified VIM-2, nitrocefin hydrolysis, epi-absorbance fluorescence; inhibition, % at 5.6 µM; 290,000 compounds, 0.89% hits; AID 1527;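 active means inhibition above the mean of all tested compounds plus 3 SD, cutoff set per screening run, cut at about 7.5% in these data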;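 further: red hydrolysis product quenches plate fluorescence so inhibitors raise well fluorescence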
PABP polyA inh: PABP-poly(A) binding inhibition; P11940; PABP-poly(A) RNA binding, fluorescence polarization; calls only at 35 µM; 290,000 compounds, 1% hits; AID 2014;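 further: calls also rest on retests at 20 µM and on dose response follow-up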
IMP-1 inh: blocks Pseudomonas aeruginosa IMP-1 metallo-beta-lactamase; purified IMP-1, nitrocefin hydrolysis, epi-absorbance fluorescence; inhibition, % at 5.6 µM; 290,000 compounds, 0.45% hits;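 active means inhibition above the mean plus 3 SD of all compounds in the same screening run, cut at about 4.5% in these data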
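System: purified recombinant IMP-1 beta-lactamase. Medium: Zinc- and detergent-supplemented HEPES buffer, pH 7.1. Compound: one 5.6 µM dose […]. Schedule: 15 min preincubation plus 25 min reaction at 25 °C. Technique: Epi-absorbance fluorescence, 480 nm excitation, 530 nm emission.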
Large screens that a line does not name were inactive. Unless noted, how the calls were made is not given here.

C[C@@H](NC(=O)c1ncn(Cc2ccccc2)c1C(=O)N[C@H](C)c1ccccc1)c1ccccc1	none (no result: eIF4H inh, VIM-2 inh, PABP polyA inh, IMP-1 inh)
COc1cc(NS(=O)(=O)c2ccc(NC(=S)NC(=O)c3sc4ccccc4c3Cl)cc2)nc(OC)n1	MLLE-PAM2 inh 48
COc1cc2c(cc1OC)CN(C(=O)COc1ccc(C#N)cc1)CC2	eIF4H inh 6.8, PABP polyA inh active
CCc1nn(CC(=O)NCCN2CCOCC2)c(=O)c2cc3c(OC)cccc3n12	VIM-2 inh 8.8
CCn1c(SCC(=O)N2CCCC2)nc2c1c(=O)n(C)c(=O)n2C	none
N#CC1(C#N)COC23CCCCC2C1(C#N)C(=N)O3 (stereo unspecified)	PABP polyA inh active
Oc1ccc(/C=N/Nc2cc(N3CCOCC3)nc(N3CCOCC3)n2)cc1	none (no result: eIF4H inh, PABP polyA inh)
COC(=O)C(N)Cc1ccc(O)c(O)c1 (stereo unspecified)	none
CC(C)OCCCn1c(=N)c(S(=O)(=O)c2ccccc2)cc2c(=O)n3ccccc3nc21	none
CCC1CCCCN1C(=O)CCc1nnc(C2CCCCC2)o1 (stereo unspecified)	none
C=CCn1c(=N)c(S(=O)(=O)c2ccc(C)c(C)c2)cc2c(=O)n3ccccc3nc21	VIM-2 inh 12
COc1ccccc1NC(=O)C/C(N)=N/O	none
O=C(/C=C/c1cccc2ccccc12)c1ccncc1	none
COc1ccc(NS(=O)(=O)c2cc(NC(=O)CCSc3ccccc3)ccc2OC)cc1	eIF4H inh 5.3, PABP polyA inh active
O=C(NCC1CCCO1)c1cc2nc(-c3ccco3)cc(C(F)(F)Cl)n2n1 (stereo unspecified)	eIF4H inh 83, PABP polyA inh active
COc1ccc2c(c1)c1nc3ccccc3nc1n2Cc1ccc(OC(C)C)c(OC)c1	eIF4H inh 78, PABP polyA inh active
O=C(O)C1C2C=CC(C2)C1C(=O)NCc1ccc(Cl)cc1Cl (stereo unspecified)	IMP-1 inh 7.6
O=C(CSc1nc2ccccc2c(=O)n1CCCO)NCc1ccccc1	MLLE-PAM2 inh 38
NC(=O)CNC(=O)[C@@H]1CC2(CC(c3ccc(Cl)cc3)=NO2)CN1C(=O)c1ccc(Br)cc1 (stereo partly specified)	none
Cc1cc(C)n2c(Br)c(CSc3nc4ccccc4o3)nc2n1	VIM-2 inh 9.9
CCN(CC)S(=O)(=O)c1ccc(N2CCOCC2)c(NC(=O)CC23CC4CC(CC(Br)(C4)C2)C3)c1	none
CCC(C(=O)Nc1cccnc1Cl)c1ccccc1 (stereo unspecified)	none
COc1ccc(C(=O)O)cc1NC(=S)NC(=O)/C=C/c1ccc(C(C)C)cc1	MLLE-PAM2 inh 39
C=CCn1c(SCCN2CCCC2)nc2c([nH]c3ccccc32)c1=O	VIM-2 inh 10.3
CCCCCCC(=O)Nc1nc(C)c(-c2csc(Nc3cc(OC)ccc3OC)n2)s1	IMP-1 inh 10.0
CN=c1scc(-c2ccccc2F)n1/N=C(\C)c1cccnc1	none
Cc1ccc(S(=O)(=O)N2CCC(C(=O)NNC(=O)c3ccccc3)CC2)cc1	eIF4H inh 56, PABP polyA inh active
O=C1c2ccc(-c3ccc4c(c3)C(=O)N(CCCO)C4=O)cc2C(=O)N1CCCO	none
CC(C)Cn1c(N)c(C(=O)COC(=O)c2cc(C3CC3)nc3ccccc23)c(=O)n(C)c1=O	PABP polyA inh active (no result: MLLE-PAM2 inh)
COc1cccc(CCNC(=O)CCc2nnc(Cc3cc(OC)ccc3OC)o2)c1	none
CN(CCCNC(=O)C1CCC(=O)N1Cc1ccccc1Cl)c1ccccc1 (stereo unspecified)	none
O=C(COc1ccc2c3c(c(=O)oc2c1)CCCC3)NCCN1CCOCC1	VIM-2 inh 12 (no result: eIF4H inh, PABP polyA inh)
O=c1c2ccccc2c(C=NCc2ccccn2)c(O)n1-c1ccccc1	eIF4H inh 90, PABP polyA inh active
C=CCN(CC=C)C(=O)Nc1ccc2nc(C)sc2c1	none
C[C@@H]1CN([C@H](C)CO)C(=O)CCCn2nncc2CO[C@H]1CN(C)C	none (no result: eIF4H inh, VIM-2 inh, PABP polyA inh, IMP-1 inh)
S=C(c1ccc(-c2ccc(Cl)c(Cl)c2)o1)N1CCOCC1	none
COc1ccc2c(c1)N(C)/C(=C/c1cccc[n+]1C)S2	none
CC(=O)O/N=C/c1c(C)c(C=O)n2ccccc12	PABP polyA inh active
Cc1cnc(C=NNC(N)=S)c2cccc(N)c12	MLLE-PAM2 inh 43 (no result: eIF4H inh, VIM-2 inh, PABP polyA inh, IMP-1 inh)
CCOC(=O)c1ccc(NC(=O)CCS(=O)(=O)c2ccc(Br)s2)cc1	none
